Results reported in ChEMBL document CHEMBL1139384, “First Cdc7 kinase inhibitors: pyrrolopyridinones as potent and orally active antitumor agents. 2. Lead discovery” (J Med Chem, 2009).
The source made the active and inactive calls. No cut-off for these calls is given here.

Experiments:
[1] = target: Cyclin-dependent kinase 2 (Homo sapiens, UniProt P24941); assay: Inhibition of Cdk2A
[2] = target: Protein kinase C beta type (Homo sapiens, UniProt P05771); assay: Inhibition of PKCbeta
[3] = target: Mast/stem cell growth factor receptor Kit (Homo sapiens, UniProt P10721); assay: Inhibition of KIT
Mast/stem cell growth factor receptor Kit, sequence (P10721 whole entry): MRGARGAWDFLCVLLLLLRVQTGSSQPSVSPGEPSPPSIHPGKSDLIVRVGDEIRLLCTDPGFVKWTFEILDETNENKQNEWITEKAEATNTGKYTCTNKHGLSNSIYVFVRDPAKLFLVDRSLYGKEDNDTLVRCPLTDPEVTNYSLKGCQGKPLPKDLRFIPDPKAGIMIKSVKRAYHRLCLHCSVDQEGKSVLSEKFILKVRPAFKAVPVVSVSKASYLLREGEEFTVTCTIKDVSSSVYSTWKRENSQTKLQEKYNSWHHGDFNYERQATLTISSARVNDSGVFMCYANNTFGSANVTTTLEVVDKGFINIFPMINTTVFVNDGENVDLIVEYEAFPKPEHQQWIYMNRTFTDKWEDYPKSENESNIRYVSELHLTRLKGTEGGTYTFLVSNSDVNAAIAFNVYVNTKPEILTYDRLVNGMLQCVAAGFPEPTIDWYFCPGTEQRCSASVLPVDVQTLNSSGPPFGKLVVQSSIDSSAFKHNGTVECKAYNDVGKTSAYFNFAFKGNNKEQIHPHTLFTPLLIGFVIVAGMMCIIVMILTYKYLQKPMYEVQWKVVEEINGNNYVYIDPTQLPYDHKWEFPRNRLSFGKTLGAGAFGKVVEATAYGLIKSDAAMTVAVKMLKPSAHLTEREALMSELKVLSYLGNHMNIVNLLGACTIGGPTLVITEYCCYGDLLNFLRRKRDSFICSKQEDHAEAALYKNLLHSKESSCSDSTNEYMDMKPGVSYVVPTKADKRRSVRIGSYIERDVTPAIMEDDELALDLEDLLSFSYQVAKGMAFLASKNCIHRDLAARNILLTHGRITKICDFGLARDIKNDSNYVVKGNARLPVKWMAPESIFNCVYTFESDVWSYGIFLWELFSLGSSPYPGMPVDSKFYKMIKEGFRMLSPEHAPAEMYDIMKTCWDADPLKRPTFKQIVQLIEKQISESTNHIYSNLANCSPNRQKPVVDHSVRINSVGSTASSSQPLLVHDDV

[4] = Oral bioavailability in nu/nu mouse at 10 mg/kg administered as single dose; format: ADME, organism-based; settings: in vivo
Method in brief: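 Overnight-fasted male Nu/Nu mice got a single 10 mg/kg dose in 5% dextrose, iv or po, three mice per route. Saphenous blood was drawn at 0.083 (iv) or 0.25 (po), 0.5, 1, 6 and 24 h. Plasma was assayed by LC/MS/MS and analysed noncompartmentally. Tmax is the observed peak time, Vss = CL·MRT, and F is the ratio of dose-normalized AUC∞ po/iv.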

[5] = target: Fibroblast growth factor receptor 1 (Homo sapiens, UniProt P11362); assay: Inhibition of FGFR1
Fibroblast growth factor receptor 1, sequence (P11362 whole entry): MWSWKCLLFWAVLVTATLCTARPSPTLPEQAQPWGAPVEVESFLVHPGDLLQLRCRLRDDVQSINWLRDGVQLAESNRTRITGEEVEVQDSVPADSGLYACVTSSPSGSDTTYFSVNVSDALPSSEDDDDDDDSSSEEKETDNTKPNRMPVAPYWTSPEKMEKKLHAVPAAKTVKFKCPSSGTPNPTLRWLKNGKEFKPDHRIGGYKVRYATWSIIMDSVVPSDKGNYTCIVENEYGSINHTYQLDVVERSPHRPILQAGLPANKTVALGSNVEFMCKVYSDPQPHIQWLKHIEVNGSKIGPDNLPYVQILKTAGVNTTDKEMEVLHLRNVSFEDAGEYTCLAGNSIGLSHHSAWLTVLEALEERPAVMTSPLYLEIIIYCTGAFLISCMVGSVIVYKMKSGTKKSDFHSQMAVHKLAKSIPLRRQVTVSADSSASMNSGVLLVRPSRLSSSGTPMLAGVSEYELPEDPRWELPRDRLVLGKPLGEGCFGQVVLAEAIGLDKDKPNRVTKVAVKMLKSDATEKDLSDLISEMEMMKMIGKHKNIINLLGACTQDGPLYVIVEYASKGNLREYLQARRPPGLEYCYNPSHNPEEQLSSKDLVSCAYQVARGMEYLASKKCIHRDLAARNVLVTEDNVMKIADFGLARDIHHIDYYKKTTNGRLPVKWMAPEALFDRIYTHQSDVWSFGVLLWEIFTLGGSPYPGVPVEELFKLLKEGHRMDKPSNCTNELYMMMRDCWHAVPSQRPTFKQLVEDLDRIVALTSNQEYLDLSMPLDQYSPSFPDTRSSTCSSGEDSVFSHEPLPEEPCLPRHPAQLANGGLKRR

HeLa [6] = assay: Cell cycle arrest in human HeLa cells assessed as accumulation at G1/S phase at 3 uM by fluorescence activated cell sorting; format: functional, cell-based
Method in brief: (§1)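 Logarithmically growing HeLa cells exposed to 3 µM for set times, labelled with 50 µM BrdU, fixed in 70% ethanol. DNA content by propidium iodide with RNase A, 30 min at 37 °C; BrdU by FITC anti-BrdU after 2N HCl denaturation; percent positive cells by FACS.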

HeLa [7] = assay: Cell cycle arrest in human HeLa cells assessed as accumulation at S phase at 3 uM by fluorescence activated cell sorting; format: functional, cell-based; method in brief: as §1
[8] = target: Vascular endothelial growth factor receptor 3 (Homo sapiens, UniProt P35916); assay: Inhibition of VEGFR3
Vascular endothelial growth factor receptor 3, sequence (P35916 whole entry): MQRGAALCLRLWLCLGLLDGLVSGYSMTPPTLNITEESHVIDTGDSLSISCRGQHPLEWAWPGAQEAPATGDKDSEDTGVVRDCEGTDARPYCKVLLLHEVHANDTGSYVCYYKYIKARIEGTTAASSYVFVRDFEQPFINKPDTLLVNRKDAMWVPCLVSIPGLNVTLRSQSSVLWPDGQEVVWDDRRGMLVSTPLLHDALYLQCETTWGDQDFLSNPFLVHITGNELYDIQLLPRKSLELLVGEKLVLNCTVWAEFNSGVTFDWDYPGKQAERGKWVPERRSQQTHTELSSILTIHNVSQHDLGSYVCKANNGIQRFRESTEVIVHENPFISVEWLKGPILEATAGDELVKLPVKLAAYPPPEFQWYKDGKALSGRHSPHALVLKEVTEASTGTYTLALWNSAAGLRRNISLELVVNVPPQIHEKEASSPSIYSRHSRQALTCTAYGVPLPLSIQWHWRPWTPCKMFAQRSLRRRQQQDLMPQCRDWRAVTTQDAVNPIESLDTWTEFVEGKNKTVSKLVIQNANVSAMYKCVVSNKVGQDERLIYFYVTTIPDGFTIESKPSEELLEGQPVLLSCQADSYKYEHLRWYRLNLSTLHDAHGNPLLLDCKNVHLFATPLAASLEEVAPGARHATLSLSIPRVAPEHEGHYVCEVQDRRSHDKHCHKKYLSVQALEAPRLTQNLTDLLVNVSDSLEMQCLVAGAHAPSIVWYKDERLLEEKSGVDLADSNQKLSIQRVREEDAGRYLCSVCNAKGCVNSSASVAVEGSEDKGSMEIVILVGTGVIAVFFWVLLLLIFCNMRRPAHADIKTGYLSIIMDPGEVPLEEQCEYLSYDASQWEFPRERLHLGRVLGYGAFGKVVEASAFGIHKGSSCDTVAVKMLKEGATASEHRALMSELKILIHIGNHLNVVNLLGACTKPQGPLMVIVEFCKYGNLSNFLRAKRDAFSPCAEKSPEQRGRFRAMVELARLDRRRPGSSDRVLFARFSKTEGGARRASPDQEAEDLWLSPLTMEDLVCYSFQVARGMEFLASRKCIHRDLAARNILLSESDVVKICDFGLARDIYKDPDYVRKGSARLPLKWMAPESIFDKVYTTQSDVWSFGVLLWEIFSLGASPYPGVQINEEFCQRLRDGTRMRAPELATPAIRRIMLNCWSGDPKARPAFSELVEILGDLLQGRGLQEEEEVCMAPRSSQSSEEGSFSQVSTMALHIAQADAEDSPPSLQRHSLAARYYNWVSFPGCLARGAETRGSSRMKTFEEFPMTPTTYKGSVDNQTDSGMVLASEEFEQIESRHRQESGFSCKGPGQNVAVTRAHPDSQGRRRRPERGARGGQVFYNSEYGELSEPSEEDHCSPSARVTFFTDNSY

[9] = Clearance in Wistar rat at 10 mg/kg, iv administered as single dose; format: ADME, organism-based; design: dose 10 mg/kg, route intravenous; settings: in vivo
Method in brief: (§2)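 Single iv or oral dose in 5% dextrose to overnight-fasted animals. Nu/Nu mice: males, 3 per route, saphenous bleeds to 24 h. Han-Wistar rats: males, 3 per route, jugular bleeds to 24 h. Beagle dogs: 2 per sex, iv and po crossover 2 weeks apart, jugular bleeds to 48 h. Plasma by LC/MS/MS; noncompartmental parameters, AUC by linear trapezoid with extrapolation.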

Cytochrome P450 2C19 = Cytochrome P450 2C19 (Homo sapiens, UniProt P33261); assay: Inhibition of human CYP2C19; format: ADME
Cytochrome P450 2C19, sequence (P33261 whole entry): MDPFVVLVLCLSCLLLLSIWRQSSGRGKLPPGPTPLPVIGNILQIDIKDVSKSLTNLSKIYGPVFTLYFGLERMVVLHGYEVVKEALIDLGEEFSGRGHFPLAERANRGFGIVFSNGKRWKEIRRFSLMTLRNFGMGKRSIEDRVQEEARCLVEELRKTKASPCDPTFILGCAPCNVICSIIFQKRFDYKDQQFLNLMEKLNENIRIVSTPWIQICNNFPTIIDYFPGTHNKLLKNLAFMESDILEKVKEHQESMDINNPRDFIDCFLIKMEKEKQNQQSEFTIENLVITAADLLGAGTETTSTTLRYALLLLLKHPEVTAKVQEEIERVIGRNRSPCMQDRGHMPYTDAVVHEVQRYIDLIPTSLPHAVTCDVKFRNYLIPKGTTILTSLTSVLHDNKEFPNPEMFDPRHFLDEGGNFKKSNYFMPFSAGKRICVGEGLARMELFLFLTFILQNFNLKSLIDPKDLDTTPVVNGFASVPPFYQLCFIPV

Cytochrome P450 2C9 = Cytochrome P450 2C9 (Homo sapiens, UniProt P11712); assay: Inhibition of human CYP2C9; format: ADME
[10] = Half life in Wistar rat at 10 mg/kg, iv administered as single dose; format: ADME, organism-based; design: dose 10 mg/kg, route intravenous; settings: in vivo; method in brief: as §2
[11] = Renal clearance in Wistar rat at 10 mg/kg, iv administered as single dose; format: ADME, organism-based, Kidney; design: dose 10 mg/kg, route intravenous; settings: in vivo, read-out: CL_renal (converted)
Method in brief: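 Overnight-fasted male Han-Wistar rats got a single 10 mg/kg iv dose in 5% dextrose, three per leg. Jugular blood was drawn from 0.083 to 24 h. Urine was collected over 0–6 and 6–24 h. Plasma and urine were assayed by LC/MS/MS and analysed noncompartmentally. Vss = CL·MRT.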

HeLa [12] = assay: Inhibition of DNA synthesis in human HeLa cells at 3 uM assessed as bromodeoxyuridine incorporation after 3 hrs; format: functional; design: scale not given: the % may be the effect or the level left; method in brief: as §1
HeLa [13] = assay: Inhibition of DNA synthesis in human HeLa cells at 3 uM assessed as bromodeoxyuridine incorporation; format: functional; design: scale not given: the % may be the effect or the level left; method in brief: as §1
Aurora kinase A = Aurora kinase A (Homo sapiens, UniProt O14965); assay: Inhibition of AUR2
[14] = Volume of distribution at steady state in Beagle dog at 5 mg/kg, iv administered as single dose; format: ADME, organism-based, Canis lupus familiaris; design: dose 5 mg/kg, route intravenous; settings: in vivo, read-out: Vdss
Method in brief: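 Overnight-fasted Beagle dogs, 2 per sex, in a crossover design: 5 mg/kg iv and 10 mg/kg po, two weeks apart, in 5% dextrose. Jugular blood was drawn up to 48 h, and urine was collected over 0–8, 8–24 and 24–48 h. Samples were assayed by LC/MS/MS and analysed noncompartmentally.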

[15] = Clearance in nu/nu mouse at 10 mg/kg, iv administered as single dose; format: ADME, organism-based; design: dose 10 mg/kg, route intravenous; settings: in vivo; method in brief: as §2
[16] = Antiproliferative activity against human NCI-H929 cells after 72 hrs by luciferase based assay; format: functional, cell-based; settings: NCI-H929, 72 h
Method in brief: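 Cells seeded at 2500–5000/well in complete medium (RPMI1640, McCoy's or DMEM with 10% FCS, by line); compound added after 24 h, 72 h at 37 °C, 5% CO2.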

NHDF = assay: Antiproliferative activity against human NHDF cells after 72 hrs by luciferase based assay; format: cell-based
[17] = target: T1, Cell division cycle 7-related protein kinase (Homo sapiens, UniProt O00311); assay: Inhibition of human Cdc7 in human A2780 cells assessed as inhibition of Ser53 phosphorylation of Mcm2 protein at 3 uM up to 24 hrs; format: cell-based
T1 sequence (O00311 whole entry, looked up): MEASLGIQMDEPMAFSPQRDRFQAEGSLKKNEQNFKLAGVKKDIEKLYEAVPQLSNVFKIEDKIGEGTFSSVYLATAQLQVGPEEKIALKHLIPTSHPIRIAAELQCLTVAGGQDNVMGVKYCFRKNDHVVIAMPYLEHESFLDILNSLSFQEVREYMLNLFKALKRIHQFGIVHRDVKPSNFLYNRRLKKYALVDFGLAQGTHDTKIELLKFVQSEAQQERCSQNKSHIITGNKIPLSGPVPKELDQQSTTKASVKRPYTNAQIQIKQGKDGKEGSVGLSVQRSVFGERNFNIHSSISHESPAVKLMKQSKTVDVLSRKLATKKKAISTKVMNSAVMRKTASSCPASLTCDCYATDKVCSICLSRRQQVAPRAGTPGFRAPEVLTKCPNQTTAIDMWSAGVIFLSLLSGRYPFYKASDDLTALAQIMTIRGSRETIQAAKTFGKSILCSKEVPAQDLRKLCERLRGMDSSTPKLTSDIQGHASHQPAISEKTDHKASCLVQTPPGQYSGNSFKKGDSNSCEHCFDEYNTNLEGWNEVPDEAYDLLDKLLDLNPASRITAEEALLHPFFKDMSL
Method in brief: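 Time course in A2780 cells held at 3 µM for up to 24 h. Extracts were made in 50 mmol/L Tris-HCl pH 6.8, 1% SDS, 1 mmol/L DTT with 10 s sonication, loaded at 15 µg per lane, and immunoblotted with antiphosphopeptide antibodies to MCM2 Ser40 and Ser53. Cleaved caspase 3 was also probed.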

[18] = target: Tyrosine-protein kinase ABL1 (Homo sapiens, UniProt P00519); assay: Inhibition of ABL
HeLa [19] = assay: Inhibition of DNA synthesis in human HeLa cells at 3 uM assessed as bromodeoxyuridine incorporation after 9 hrs; format: functional; design: scale not given: the % may be the effect or the level left; method in brief: as §1
Mus musculus = assay: Inhibition of human Cdc7 in human A2780 cells xenografted in CDI nu/nu mouse assessed as inhibition of Ser40 phosphorylation of Mcm2 protein at 60 mg/kg, po first dose administered at 6 hrs and second dose 3 hrs after first dose by Western blot; format: functional, organism-based; design: dose 60 mg/kg
Method in brief: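 Mice bearing A2780 xenografts given two oral doses of 60 mg/kg, the second 3 h after the first, over 6 h, or vehicle. Explanted tumors blotted for Mcm2 phospho-Ser40 and phospho-Ser53, with total MCM2 and tubulin as loading controls.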

[20] = Inhibition of CK2
[21] = AUC (0 to infinity) in Beagle dog at 10 mg/kg, po administered as single dose; format: ADME, organism-based, Canis lupus familiaris; design: time infinity, dose 10 mg/kg, route oral; settings: plasma; method in brief: as §2
[22] = Half life in Beagle dog at 10 mg/kg, po administered as single dose; format: ADME, organism-based, Canis lupus familiaris; design: dose 10 mg/kg, route oral; settings: in vivo; method in brief: as §2
[23] = target: T1, Cell division cycle 7-related protein kinase; assay: Inhibition of human Cdc7 in human A2780 cells assessed as inhibition of Ser40 phosphorylation of Mcm2 protein after 4 hrs; format: cell-based
Method in brief: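 A2780 cells exposed for 4 h to a range of concentrations, then lysed in 50 mmol/L Tris-HCl pH 6.8, 1% SDS, 1 mmol/L DTT and sonicated 10 s. 15 µg protein per lane ([…]) was taken for Western blot with phospho-specific antibodies to MCM2 Ser40 and Ser53.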

Protein kinase C beta type, sequence (P05771 whole entry): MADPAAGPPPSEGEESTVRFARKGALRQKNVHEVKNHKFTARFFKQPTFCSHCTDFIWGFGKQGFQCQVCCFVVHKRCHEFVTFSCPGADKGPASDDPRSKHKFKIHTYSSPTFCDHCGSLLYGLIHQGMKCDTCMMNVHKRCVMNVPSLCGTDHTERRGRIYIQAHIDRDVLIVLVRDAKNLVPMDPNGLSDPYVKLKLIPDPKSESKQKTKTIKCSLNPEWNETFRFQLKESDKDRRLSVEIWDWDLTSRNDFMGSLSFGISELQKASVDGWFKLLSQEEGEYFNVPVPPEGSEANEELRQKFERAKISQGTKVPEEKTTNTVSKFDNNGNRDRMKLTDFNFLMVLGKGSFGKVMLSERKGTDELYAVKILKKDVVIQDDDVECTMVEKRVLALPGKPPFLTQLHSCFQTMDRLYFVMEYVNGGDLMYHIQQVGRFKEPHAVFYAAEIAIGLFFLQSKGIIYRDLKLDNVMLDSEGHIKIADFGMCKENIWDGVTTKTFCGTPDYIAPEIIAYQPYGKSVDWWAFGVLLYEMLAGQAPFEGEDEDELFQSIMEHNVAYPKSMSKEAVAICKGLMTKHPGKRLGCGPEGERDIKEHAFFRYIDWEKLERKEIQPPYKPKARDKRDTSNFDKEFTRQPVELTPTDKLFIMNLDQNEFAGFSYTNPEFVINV

`Nc1nccc(-c2cc3c([nH]2)[C@@H](CCF)CNC3=O)n1` gave an IC50 [1] of 0.138 µM, an IC50 [2] of 1.15 µM and an IC50 [3] greater than 4 µM. The bioavailability [4] was 53%, the IC50 [5] was greater than 4 µM and the Activity (HeLa [6]) was “Active”. For the same compound, the Activity (HeLa [7]) was “Active”, the IC50 [8] was greater than 4 µM and the clearance [9] was 1.8 L/h/kg. For the same compound, the Activity (Cytochrome P450 2C19) was “Not Active”, the Activity (Cytochrome P450 2C9) was “Not Active” and the half-life [10] was 1.3 h. For the same compound, the CL renal [11] was 1.1 L/h/kg, the Activity (HeLa [12]) was 28% and the Activity (HeLa [13]) was 35%. The IC50 (Aurora kinase A) was greater than 4 µM, the Vd [14] was 2.1 L/kg and the clearance [15] was 3.7 L/h/kg. For the same compound, the IC50 [16] was 1.2 µM, the IC50 (NHDF) was 1.6 µM and the Activity [17] was “Active”. The IC50 [18] was greater than 4 µM, the Activity (HeLa [19]) was 6% and the Activity (Mus musculus) was “Active”. The IC50 [20] was 0.359 µM, the AUC(0-inf) [21] was 6.4 µM·h and the half-life [22] was 1.2 h. For the same compound, the MED [23] was 0.6 µM.
